According to ChEMBL document CHEMBL2169850, “3,6-bis(3-alkylguanidino)acridines as DNA-intercalating antitumor agents” (Eur J Med Chem, 2012):
Calls of active or inactive are those of the source. The calls are words filed in the database; no cut-off is given here.

Experiments:
HL-60 [1] = assay: Drug uptake in human HL60 cells with necrotic morphology at 50 uM incubated for 18 hrs by fluorescence microscopy; assay type: ADME, cell-based; conditions: hl-60, 18 h
How it was run: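 HL-60 cells were treated with 50 µM compound for 18 h, washed with PBS, resuspended in HBSS and mounted as native slides. Cells were imaged by inverted fluorescence microscopy at 40×, with excitation 360/40 and emission 470/40. The fluorescence channel was merged with brightfield images.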

HL-60 [2] = assay: Cell cycle arrest in human HL60 cells assessed as accumulation at G2/M phase at 15 uM incubated for 72 hrs by flow cytometry (reference value: 12.68 +/- 3.21%); assay type: functional
HL-60 [3] = assay: Cell cycle arrest in human HL60 cells assessed as accumulation at G2/M phase at 25 uM incubated for 48 hrs by flow cytometry (reference value: 16.42 +/- 1.03%); assay type: functional
HL-60 [4] = assay: Cell cycle arrest in human HL60 cells assessed as accumulation at G2/M phase at 5 uM incubated for 24 hrs by flow cytometry (reference value: 19.62 +/- 0.96%); assay type: functional
HL-60 [5] = assay: Cell cycle arrest in human HL60 cells assessed as accumulation at S phase at 25 uM incubated for 72 hrs by flow cytometry (reference value: 40.30 +/- 3.15%); assay type: functional
HL-60 [6] = assay: Cell cycle arrest in human HL60 cells assessed as accumulation at S phase at 25 uM incubated for 48 hrs by flow cytometry (reference value: 45.29 +/- 1.23%); assay type: functional
HL-60 [7] = assay: Cell cycle arrest in human HL60 cells assessed as accumulation at S phase at 15 uM incubated for 48 hrs by flow cytometry (reference value: 45.29 +/- 1.23%); assay type: functional
HL-60 [8] = assay: Cell cycle arrest in human HL60 cells assessed as accumulation at S phase at 5 uM incubated for 48 hrs by flow cytometry (reference value: 45.29 +/- 1.23%); assay type: functional
HL-60 [9] = assay: Cell cycle arrest in human HL60 cells assessed as accumulation at S phase at 25 uM incubated for 24 hrs by flow cytometry (reference value: 44.41 +/- 0.77%); assay type: functional
HL-60 [10] = assay: Cell cycle arrest in human HL60 cells assessed as accumulation at S phase at 5 uM incubated for 24 hrs by flow cytometry (reference value: 44.41 +/- 0.77%); assay type: functional
HL-60 [11] = assay: Cell cycle arrest in human HL60 cells assessed as accumulation at G1 phase at 15 uM incubated for 72 hrs by flow cytometry (reference value: 47.02 +/- 6.19%); assay type: functional
HL-60 [12] = assay: Cell cycle arrest in human HL60 cells assessed as accumulation at G1 phase at 5 uM incubated for 72 hrs by flow cytometry (reference value: 47.02 +/- 6.19%); assay type: functional
HL-60 [13] = assay: Cell cycle arrest in human HL60 cells assessed as accumulation at G1 phase at 25 uM incubated for 48 hrs by flow cytometry (reference value: 38.29 +/- 0.22%); assay type: functional
HL-60 [14] = assay: Cell cycle arrest in human HL60 cells assessed as accumulation at G1 phase at 15 uM incubated for 48 hrs by flow cytometry (reference value: 38.29 +/- 0.22%); assay type: functional
HL-60 [15] = assay: Cell cycle arrest in human HL60 cells assessed as accumulation at G1 phase at 5 uM incubated for 24 hrs by flow cytometry (reference value: 35.96 +/- 1.63%); assay type: functional
HL-60 [16] = assay: Antiproliferative activity against human HL60 cells assessed as cell number at 5 uM incubated for 72 hrs by Coulter counting method; assay type: functional
How it was run: (§1)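 HL-60 cells in RPMI with 10% heat-inactivated FCS, antibiotics and amphotericin, 37 °C, 5% CO2, seeded in 60 mm dishes. Compound added at 5, 15 or 25 µM for 24, 48 or 72 h. Absolute cell counts taken by Coulter counter and expressed as percentage of untreated control. Mean ± SD of at least three independent experiments; one-way ANOVA with Tukey test, p < 0.05.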

HL-60 [17] = assay: Antiproliferative activity against human HL60 cells assessed as cell number at 15 uM incubated for 48 hrs by Coulter counting method; assay type: functional; how it was run: as §1
HL-60 [18] = assay: Antiproliferative activity against human HL60 cells assessed as cell number at 25 uM incubated for 24 hrs by Coulter counting method; assay type: functional; how it was run: as §1
HL-60 [19] = assay: Antiproliferative activity against human HL60 cells assessed as cell number at 5 uM incubated for 24 hrs by Coulter counting method; assay type: functional; how it was run: as §1
Nucleic Acid [20] = assay: Binding affinity to Escherichia coli pUC19 DNA assessed as reduction in DNA mobility to 5 to 80 uM by EMSA; assay type: nucleic-acid assay
How it was run: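 Supercoiled pUC19 plasmid incubated with compound at 5, 20, 40, 60 or 80 µM. Native agarose gel electrophoresis run with no ethidium bromide in the gel; band mobility was then read.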

Nucleic Acid [21] = assay: Binding affinity to calf thymus DNA at 6.5 uM by CD spectroscopy; assay type: nucleic-acid assay; conditions: Bos taurus
How it was run: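 CD spectra were recorded in 1 mm quartz cuvettes in 0.01 M Tris, pH 7.4, with 6.52 µM compound and ctDNA. Each spectrum is the mean of three scans after buffer background subtraction.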

Nucleic Acid [22] = assay: Binding affinity to calf thymus DNA at 11 to 58 uM by LD spectroscopy; assay type: nucleic-acid assay; conditions: Bos taurus
How it was run: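 Flow LD spectra were recorded in a Couette cell (1 mm path) from 210 to 550 nm at 25 °C in 10 mM Tris. ctDNA was modified by compound at 11–58 × 10^-6 M.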

Nucleic Acid [23] = assay: Binding affinity to calf thymus DNA assessed as melting temperature at 12.4 uM by thermal denaturation study; assay type: nucleic-acid assay; conditions: Bos taurus
HL-60 [24] = assay: Induction of necrosis in human HL60 cells at 5 to 25 uM incubated for 72 hrs by AnnexinV/propidium iodide staining method; assay type: functional, cell-based
How it was run: (§2)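 HL-60 cells (1.5 × 10^5) were exposed to compound, then stained 10 min with Annexin V-FITC in HEPES/CaCl2/NaCl binding buffer. Cells were washed, briefly stained with propidium iodide and analysed by flow cytometry for apoptotic and necrotic fractions. Mean ± SD of at least three independent experiments.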

HL-60 [25] = assay: Induction of apoptosis in human HL60 cells at 5 to 25 uM incubated for 72 hrs by AnnexinV/propidium iodide staining method; assay type: functional, cell-based
How it was run: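 HL-60 cells (1.5 × 10^5) were treated at 5–25 µM for 24, 48 or 72 h and harvested. They were stained with Annexin V-FITC for 10 min in HEPES/CaCl2/NaCl binding buffer, washed, briefly stained with PI (1 mg/mL) and analysed by flow cytometry for apoptosis and necrosis. Mean ± SD, n ≥ 3.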

HL-60 [26] = assay: Induction of necrosis in human HL60 cells at 5 to 25 uM incubated for 48 hrs by AnnexinV/propidium iodide staining method; assay type: functional, cell-based; how it was run: as §2
HL-60 [27] = assay: Induction of caspase-3 activation in human HL60 cells at 5 to 25 uM incubated for 24 to 72 hrs by FACS assay; assay type: functional, cell-based
How it was run: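 HL-60 cells (RPMI with 10% heat-inactivated FCS, 37 °C, 5% CO2) were seeded in dishes and treated 24, 48 or 72 h. Cells were fixed and permeabilized 20 min on ice, then stained 30 min at RT with FITC anti-active caspase-3 antibody. Read-out was the percentage of positive cells by flow cytometry. Mean ± SD of at least three independent experiments; ANOVA with Tukey.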

Activity (Nucleic Acid [20]) | SMILES | Drug uptake (HL-60 [1]) | Activity (HL-60 [2]) | Activity (HL-60 [3]) | Activity (HL-60 [4]) | Activity (HL-60 [5]) | Activity (HL-60 [6]) | Activity (HL-60 [7]) | Activity (HL-60 [8]) | Activity (HL-60 [9]) | Activity (HL-60 [10]) | Activity (HL-60 [11]) | Activity (HL-60 [12]) | Activity (HL-60 [13]) | Activity (HL-60 [14]) | Activity (HL-60 [15]) | Activity (HL-60 [16]) | Activity (HL-60 [17]) | Activity (HL-60 [18]) | Activity (HL-60 [19]) | further results
Active | CCNC(=N)Nc1ccc2cc3ccc(NC(=N)NCC)cc3nc2c1.Cl.Cl.O | Active | inactive | inactive | inactive | inactive | inactive | inactive | inactive | inactive | inactive | inactive | inactive | inactive | inactive | inactive | 79.32% | 80.03% | 71.98% | 71.7% | Activity (Nucleic Acid [21]): Active; Activity (Nucleic Acid [22]): Active; Tm (Nucleic Acid [23]): 84 °C; Activity (HL-60 [24]): inactive; Activity (HL-60 [25]): inactive; Activity (HL-60 [26]): inactive; Activity (HL-60 [27]): inactive
inactive | CCCCCCNC(=N)Nc1ccc2cc3ccc(NC(=N)NCCCCCC)cc3nc2c1.Cl.Cl.O | Active | 5.85% | 6.51% | 16.37% | 22.5% | 27.77% | 27.52% | 43.54% | 38.11% | 47.31% | 70.31% | 48.93% | 65.72% | 64.37% | 36.31% | 57.54% | 52.7% | 76.71% | 73.7% | Activity (Nucleic Acid [21]): Active; Activity (Nucleic Acid [22]): Active; Tm (Nucleic Acid [23]): 89 °C; Activity (HL-60 [24]): Active; Activity (HL-60 [25]): Active; Activity (HL-60 [26]): Active; Activity (HL-60 [27]): Active
